High-throughput results: PubChem BioAssay, Sanford-Burnham Center for Chemical Genomics
MPTP block = blocks calcium-induced mitochondrial swelling; isolated mouse mitochondria, Ca2+ swelling absorbance, 30 min; 360,000 tested, 1.4% active; inhibition, % at 10 µM;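 active = inhibition of 50% or more, scaled per plate between neutral and stimulator controls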;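 also: 0% = DMSO wells given calcium and 100% = 1 mM EGTA wells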
GRIN3A LBD mod = NR3A (human) ligand-binding domain modulation | Tm shift relative to glycine control, % at 25 µM | NR3A LBD differential scanning fluorimetry, Tm shift; 0% = protein alone, 100% = glycine-bound protein | 340,000 tested, 2.5% active | AID 1259313;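 active = melting temperature shift of at least 10% of the positive control shift, at one fixed dose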
EBI2 block = blocks human EBI2 receptor beta-arrestin signaling | P32249 | EBI2 beta-arrestin recruitment, luminescence, 7a,25-OHC stimulated | inhibition, % at 5 µM | 360,000 tested, 0.81% active; in the data active = inhibition above about 38%;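 also: enzyme fragment complementation signal reports receptor beta-arrestin coupling in cells; 0% = agonist plus DMSO wells and 100% = wells without agonist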
Target sequence (P32249 whole entry, looked up, the tested form may be a part): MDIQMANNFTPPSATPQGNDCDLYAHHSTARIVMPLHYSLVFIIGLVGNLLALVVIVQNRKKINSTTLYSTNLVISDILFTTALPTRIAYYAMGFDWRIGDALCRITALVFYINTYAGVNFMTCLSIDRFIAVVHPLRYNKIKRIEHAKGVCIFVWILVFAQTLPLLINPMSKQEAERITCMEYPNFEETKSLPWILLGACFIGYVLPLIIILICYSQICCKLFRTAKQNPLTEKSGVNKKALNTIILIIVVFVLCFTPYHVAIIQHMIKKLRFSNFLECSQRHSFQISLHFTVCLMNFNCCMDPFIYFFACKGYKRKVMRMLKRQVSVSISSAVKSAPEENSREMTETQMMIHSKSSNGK
SENP1 inh = SENP1 (human) catalytic domain inhibition | recombinant SENP1 catalytic domain, CyPet-SUMO1-YPet FRET cleavage | 360,000 tested, 0.21% active | inhibition, % at 10 µM | Q9P0U3;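 active = inhibition at least 30% at 10 µM, raw YFP signal under a set limit, fluorescence ratio 0.5 to 1.5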;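 also: 0% = enzyme with DMSO and 100% = no enzyme wells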
Target sequence (Q9P0U3 419-644 limits assumed): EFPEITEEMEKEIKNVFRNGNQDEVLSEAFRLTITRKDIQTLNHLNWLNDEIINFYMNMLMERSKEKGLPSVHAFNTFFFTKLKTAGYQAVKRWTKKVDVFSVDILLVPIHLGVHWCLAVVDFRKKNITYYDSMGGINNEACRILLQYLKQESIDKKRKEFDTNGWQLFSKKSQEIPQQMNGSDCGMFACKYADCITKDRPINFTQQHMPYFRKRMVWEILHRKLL
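Test system: hSENP1 catalytic domain, recombinant; Amount: 20 pM final SENP1 enzyme; Medium: Tris pH 8 buffer plus EDTA, NaCl, BME, BSA, NP40, catalase; Schedule: 50 min enzyme reaction, room temperature, light-protected; Technique: FRET fluorescence in CFP and YFP emission channels; Controls: no-enzyme wells low, DMSO-plus-enzyme wells high control.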
* hit, by the source's call; / = no result shown. In the library only some 4.4% were active in any assay of this set; here they are far more common.

SMILES	MPTP block	GRIN3A LBD mod	EBI2 block	SENP1 inh
Nc1n[nH]c(C2CC2)c1N=Nc1ccc(Cl)cc1	1	11*	-1	2
COCc1cc(C)nc(OCC(=O)N/N=C/c2ccc(C)o2)c1C#N	3	-1	-3	-1
CC12CCC(=O)N1C(C(=O)NNC(=O)c1ccc(F)cc1)CS2 (stereo unspecified)	-1	-2	-12	2
Oc1c(Cl)cc(Cl)cc1/C=N/Nc1ncc(Br)cn1	-1	-1	76*	-1
COc1cc(OC)c(C(=O)NNC(=O)CN(C)S(=O)(=O)c2ccc(Cl)cc2)cc1OC	-3	35*	-1	1
Cc1ccccc1NCC(=O)N/N=C\C=C\c1cccc([N+](=O)[O-])c1	2	15*	4	1
COc1ccc(NC(=O)COC(=O)c2ccc(S(=O)(=O)N3CCCCC3)cc2)c(OC)c1	1	/	1	3
CC1CCN(C(=O)c2ccccc2SCC(=O)NCC2CCCCC2)CC1	-1	1	-1	-2
CC(=O)Nc1ccc(S(=O)(=O)Nc2ccccc2C(=O)N2CCCC2)cc1	-1	-1	-1	0
Cc1c(Cl)cccc1NC(=S)NCCc1ccc(F)cc1	32	-5	7	2
O=C1CC(NS(=O)(=O)c2cc(F)ccc2F)CN1c1cccc(F)c1 (stereo unspecified)	-1	0	5	1
Cc1cccc(NC(=O)c2cc(-c3ccccn3)nc3ccccc23)c1C	-2	1	-6	2
Cc1cc(N2CCC(C)CC2)n2ncc(-c3ccccc3)c2n1	4	13*	3	-2
O=C1CC(N(CCc2ccccc2)C(=S)Nc2ccccc2)C(=O)N1c1ccc(F)cc1 (stereo unspecified)	4	27*	6	2
C[C@]12C=CC(=O)C=C1CC[C@@H]1C2[C@@H](O)C[C@@]2(C)C1CC[C@]2(O)C(=O)COC(=O)CCC(=O)O (stereo partly specified)	-1	-4	-10	1
COc1cccc(NC(=O)c2ccc(OC(F)(F)F)cc2)c1	0	2	44*	1
CCCN1CCc2c(sc(NC(=O)CCS(=O)(=O)c3ccccc3)c2C(N)=O)C1	-1	2	5	-33
Nc1nc(-c2ccc3c(c2)CCCC3)c(CC(=O)O)s1	0	35*	-22	-3
COc1ccc(NC(=O)CN(C)CC(=O)N2CC(=O)Nc3ccccc32)cc1	0	1	-12	-6
O=C(Nc1cccc(-c2nc3ccccc3s2)c1)c1cccs1	18	12*	-2	-1
O=C(Nc1cccc(-c2csc(Nc3ccccc3)n2)c1)c1ccccc1	1	11*	30	2
Cc1ccc(NC(=O)c2cccc(S(=O)(=O)N3CCc4ccccc4C3)c2)nc1	-1	-2	1	0
O=C(Cn1nnc2ccccc2c1=O)NCCc1ccc(Cl)cc1Cl	2	-4	2	2
CCC1CCc2c(sc(NC(=O)CSc3nc(-c4ccco4)cc(C(F)(F)F)n3)c2C#N)C1 (stereo unspecified)	5	12*	2	-2
Cc1cc(C)n2c(=O)c3ccc(Cl)cc3nc2c1C#N	2	-2	6	-25
SMILES	MPTP block	GRIN3A LBD mod	EBI2 block	SENP1 inh
Oc1ccc(/C=N/Nc2cccc(Cl)n2)c(O)c1	1	27*	5	0
c1ccc2[nH]c(-c3cnco3)cc2c1	1	11*	-7	-11
NC(Cc1ccc(F)cc1)c1csc(Nc2ccc(C(F)(F)F)cn2)n1 (stereo unspecified)	1	/	-4	-5
CC(C)(C)NC(=O)Cn1nnc(-c2ccc(OCc3c(F)cccc3Cl)cc2)n1	1	-6	-5	2
COc1ccc(NC2CCCN(C(=O)CCc3scnc3C)C2)cc1 (stereo unspecified)	1	14*	4	0
Cc1cc(C)c(OC2(c3ccccc3)OC(=O)c3ccccc32)c(C)c1 (stereo unspecified)	7	16*	35	2
CCOc1ccc(C(=O)Nc2ccc(NC(=O)c3cccs3)cc2)cc1[N+](=O)[O-]	3	28*	0	2
COc1cccc(-c2nc(Cl)nc3cc(Cl)ccc23)c1	1	/	-12	2
CC1CN(Cc2ccccc2)c2nc3c(c(=O)[nH]c(=O)n3C)n2C1 (stereo unspecified)	0	29*	-4	3
Fc1ccc(NC(=S)NN=Cc2ccccc2Cl)cc1	2	-6	39	3
CC1Cc2ccccc2N1C(=O)CN1C(=O)C(=O)N(Cc2ccccc2)C1=O (stereo unspecified)	-1	3	2	-1
Cc1cccc(/C=N/NC(=O)C(C)Nc2cccc3ccccc23)n1 (stereo unspecified)	4	-3	-1	-24
C[C@H](NC(=O)C1CCN(S(=O)(=O)c2ccccc2)CC1)C(=O)NCc1ccc(F)cc1	0	2	10	1
COC(=O)c1cnc2c(c(C)nn2C)c1OC	0	1	8	5
O=C(Nc1ccc(F)cc1F)NC1CCN(S(=O)(=O)c2ccc(F)cc2)CC1	-1	5	-1	2
Cc1ccc(C)c(NC(=O)CN(C)C(=O)c2cccc(S(=O)(=O)N3CCN(Cc4ccccc4)CC3)c2)c1	2	17*	4	1
COc1cc(/C=N/Nc2cccc3cccnc23)cc(OC)c1O	4	-10	-6	-59
COc1ccc(CN2C[C@H]3CON(C)[C@H]3C[C@H]2c2ccc(-c3ccccc3)cc2)cc1	1	/	14	-2
COc1cc(C2=CN(Cc3ccccc3)CCC2=O)cc(OC)c1OC	-2	-4	5	2
ClC1CCCCC1n1nnc2ccccc21 (stereo unspecified)	1	-2	-1	2
O=C(CCc1ccccn1)N1CCCC(N2CCN(c3cccc(C(F)(F)F)c3)CC2)C1 (stereo unspecified)	0	-1	3	-2
C[C@H](CO)N1C[C@H](C)[C@@H](CN(C)C(=O)NC2CCCCC2)Oc2ccc(NC(=O)CCC(F)(F)F)cc2C1=O	0	0	-9	5
O=C(COc1ccccc1F)Nc1cc(S(=O)(=O)Nc2cccc(Cl)c2)ccc1O	-1	27*	8	0
O=C(NCCc1nnc2ccc(NCC3CCCO3)nn12)c1ccccc1 (stereo unspecified)	-1	0	1	0
O=C(Nc1ccc(Br)cc1)c1cccc(-n2cnnn2)c1	-2	39*	-5	1
SMILES	MPTP block	GRIN3A LBD mod	EBI2 block	SENP1 inh
COc1ccc2nc(SCC(=O)C(C)(C)C)[nH]c2c1	2	123*	4	0
O=C(COc1cc(Cl)c(Cl)cc1Cl)NC(=O)Nc1ccc2c(c1)OCCO2	1	19*	-2	0
CCCCCNC(=O)C(c1cc2ccccc2o1)n1c(=O)c(-c2ccccc2)nc2ccccc21 (stereo unspecified)	0	/	-5	-53
COc1cc(NCCCn2ccc(NC(=O)OCc3ccccc3)nc2=O)cc(OC)c1OC	-1	17*	-12	2
COc1ccc(NC(=O)c2cc(Br)ccc2Cl)c([N+](=O)[O-])c1	2	3	-4	3
Cn1nc(-c2ccccn2)nc2c(=O)n(C)c(=O)nc1-2	1	-2	-3	33*
CC(C)/C=C/C(=O)N1CCC(N2CCC(C(=O)NCC3CCCO3)CC2)CC1 (stereo unspecified)	0	/	-6	-16
